Measurements as given in ChEMBL document CHEMBL1153423, “Identification and characterization of small molecule inhibitors of a class I histone deacetylase from Plasmodium falciparum” (J Med Chem, 2009).

Tests used:
MM1.S = assay: Inhibition of histone acetylation in human MM1S cells at 0.2 uM relative to untreated control; assay type: functional
[1] = Growth inhibition of human MM1S cells; assay type: cell-based; conditions: mm1.s
Plasmodium falciparum = assay: Antimalarial activity against Plasmodium falciparum 3D7 by [3H]hypoxanthine uptake; assay type: functional, organism-based
Histone deacetylase = target: T1, Histone deacetylase (Plasmodium falciparum, UniProt Q9XYC7); assay: Inhibition of Plasmodium falciparum HDAC1 expressed in Drosophila melanogaster S2 cells; assay type: cell-based
T1 sequence (Q9XYC7 whole entry): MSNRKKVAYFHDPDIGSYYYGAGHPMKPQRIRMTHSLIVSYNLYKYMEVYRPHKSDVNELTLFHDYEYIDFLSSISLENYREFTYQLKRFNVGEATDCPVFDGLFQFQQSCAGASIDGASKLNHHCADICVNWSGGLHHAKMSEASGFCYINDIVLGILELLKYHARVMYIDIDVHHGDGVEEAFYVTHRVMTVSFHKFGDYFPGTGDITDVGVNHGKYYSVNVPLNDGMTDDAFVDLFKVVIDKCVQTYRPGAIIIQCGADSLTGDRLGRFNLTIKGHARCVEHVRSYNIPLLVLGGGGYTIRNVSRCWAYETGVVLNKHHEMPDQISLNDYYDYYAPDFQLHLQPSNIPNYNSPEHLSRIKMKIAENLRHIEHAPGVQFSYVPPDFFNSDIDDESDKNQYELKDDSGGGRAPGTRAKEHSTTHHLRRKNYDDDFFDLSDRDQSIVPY
Procedure, shortened: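 Recombinant pfHDAC-1 cDNA carrying a C-terminal HPC4 epitope tag was expressed in Drosophila S2 cells. A stable pool was selected with blasticidin after co-transfection, and the enzyme was purified via the HPC4 tag. Substrate characterisation used the fluorogenic peptide Ac-Leu-Gly-Lys(Ac)-AMC, with a Michaelis–Menten fit.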

[2] = substrate: CC(=O)NCCCC[C@H](NC(=O)CNC(=O)[C@H](CC(C)C)NC(C)=O)C(=O)Nc1ccc2c(C)cc(=O)oc2c1; assay: (§1) Activity of Plasmodium falciparum HDAC1 expressed in Drosophila melanogaster S2 cells by Michaelis-Menten method; assay type: cell-based
Procedure, shortened: (§2)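 pfHDAC-1 cDNA with a C-terminal HPC4 epitope tag was expressed in a stable blasticidin-selected Drosophila S2 pool and purified through the tag. Activity was measured on the acetyl-lysine AMC peptide substrates Ac-Leu-Gly-Lys(Ac)-AMC and Boc-Lys(trifluoroacetyl)-AMC. kcat and apparent Km were obtained by fitting the Michaelis–Menten model to the rate data.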

[3] = substrate: Cc1cc(=O)oc2cc(NC(=O)[C@H](CCCCNC(=O)C(F)(F)F)NC(=O)OC(C)(C)C)ccc12; assay: as §1; assay type: cell-based; procedure, shortened: as §2

Molecule: O=C(CCCCC(=O)NN/C=C/c1ccc(O)cc1Br)NO
- fold change (FC) (MM1.S): 1.1
- Activity [1]: Non-toxic
- IC50 (Plasmodium falciparum): 53 nM
- IC50 (Histone deacetylase): 106 nM

Molecule: COc1cc(/C=C/NNC(=O)CCCCCC(=O)NO)c(Br)cc1O
- fold change (FC) (MM1.S): 1
- Activity [1]: Non-toxic
- IC50 (Plasmodium falciparum): 47 nM
- IC50 (Histone deacetylase): 59 nM

Molecule: O=C(CCCCCC(=O)NN/C=C/c1cc(O)ccc1Br)NO
- fold change (FC) (MM1.S): 1
- Activity [1]: Non-toxic
- IC50 (Plasmodium falciparum): 35 nM
- IC50 (Histone deacetylase): 49 nM

Molecule: O=C(CCCCC(=O)NN/C=C/c1cc(O)ccc1Br)NO
- fold change (FC) (MM1.S): 1.1
- Activity [1]: Non-toxic
- IC50 (Plasmodium falciparum): 30 nM
- IC50 (Histone deacetylase): 89 nM

Molecule: CN(C)c1ccc(/C=C/NNC(=O)CCCCCC(=O)NO)c(O)c1
- fold change (FC) (MM1.S): 1.2
- Activity [1]: Non-toxic
- IC50 (Plasmodium falciparum): 24 nM
- IC50 (Histone deacetylase): 37 nM

Molecule: Cc1[nH]c2ccccc2c1CCNCc1ccc(/C=C/C(=O)NO)cc1 [PANOBINOSTAT]
- IC50 (Plasmodium falciparum): 21 nM

Molecule: O=C(CCCCCC(=O)NN/C=C/c1cc2c(cc1Br)OCO2)NO
- fold change (FC) (MM1.S): 1
- Activity [1]: Non-toxic
- IC50 (Plasmodium falciparum): 59 nM
- IC50 (Histone deacetylase): 20 nM

Molecule: O=C(CCCCCCC(=O)NN/C=C/c1c(O)cc(O)cc1O)NO
- fold change (FC) (MM1.S): 1.1
- Activity [1]: Non-toxic
- IC50 (Plasmodium falciparum): 50 nM
- IC50 (Histone deacetylase): 43 nM

Molecule: Nc1ccccc1NC(=O)c1ccc(CNC(=O)OCc2cccnc2)cc1 [ENTINOSTAT]
- IC50 (Plasmodium falciparum): > 10000 nM

Molecule: O=C(CCCCCC(=O)NN/C=C/c1cccc(O)c1)NO
- fold change (FC) (MM1.S): 1.2
- Activity [1]: Non-toxic
- IC50 (Plasmodium falciparum): 99 nM
- IC50 (Histone deacetylase): 59 nM

Molecule: CCC(=O)CCCCC[C@@H]1NC(=O)[C@H]2CCCCN2C(=O)[C@H]([C@@H](C)CC)NC(=O)[C@H](Cc2cn(OC)c3ccccc23)NC1=O [APICIDIN]
- IC50 (Plasmodium falciparum): 33 nM

Molecule: CC(/C=C/C(=O)NO)=C\[C@@H](C)C(=O)c1ccc(N(C)C)cc1 [TRICHOSTATIN]
- IC50 (Plasmodium falciparum): 16 nM
- IC50 (Histone deacetylase): 0.6 nM

Molecule: COc1cc(/C=C/NNC(=O)CCCCC(=O)NO)c(Br)cc1O
- fold change (FC) (MM1.S): 1.2
- Activity [1]: Non-toxic
- IC50 (Plasmodium falciparum): 498 nM
- IC50 (Histone deacetylase): 59 nM

Molecule: O=C(CCCCCC(=O)NN/C=C/c1cccnc1Br)NO
- fold change (FC) (MM1.S): 0.9
- Activity [1]: Non-toxic
- IC50 (Plasmodium falciparum): 22 nM
- IC50 (Histone deacetylase): 36 nM

Molecule: O=C(CCCCCC(=O)NN/C=C/c1ccccc1Cl)NO
- fold change (FC) (MM1.S): 0.9
- Activity [1]: Non-toxic
- IC50 (Plasmodium falciparum): 288 nM
- IC50 (Histone deacetylase): 90 nM

Molecule: O=C(CCCCCC(=O)NN/C=C/c1c(O)ccc2ccccc12)NO
- fold change (FC) (MM1.S): 1
- Activity [1]: Non-toxic
- IC50 (Plasmodium falciparum): 20 nM
- IC50 (Histone deacetylase): 41 nM

Molecule: O=C1CCc2c(ccc3ccccc23)O1 [SPLITOMICIN]
- IC50 (Plasmodium falciparum): > 10000 nM
- IC50 (Histone deacetylase): > 10000 nM

Molecule: O=C(CCCCCC(=O)NN/C=C/c1ccc(-n2ccnc2)cc1)NO
- fold change (FC) (MM1.S): 1
- Activity [1]: Non-toxic
- IC50 (Plasmodium falciparum): 57 nM
- IC50 (Histone deacetylase): 15 nM

Molecule: O=C(CCCCCCC(=O)NN/C=C/c1cc(O)ccc1O)NO
- fold change (FC) (MM1.S): 1.1
- Activity [1]: Non-toxic
- IC50 (Plasmodium falciparum): 142 nM
- IC50 (Histone deacetylase): 110 nM

Molecule: COc1ccc(Br)c(/C=C/NNC(=O)CCCCCC(=O)NO)c1
- fold change (FC) (MM1.S): 1.1
- Activity [1]: Non-toxic
- IC50 (Plasmodium falciparum): > 500 nM
- IC50 (Histone deacetylase): 22 nM

Molecule: O=C(CCCCCC(=O)NN/C=C/c1ccccc1Br)NO
- fold change (FC) (MM1.S): 1.1
- Activity [1]: Non-toxic
- IC50 (Plasmodium falciparum): 15 nM
- IC50 (Histone deacetylase): 37 nM

B1: Histone deacetylase (Plasmodium falciparum), Q9XYC7 (protein)
chain: T1 sequence (Q9XYC7 whole entry)
- Km [2]: 30 µM
- kcat [2]: 0.19 s⁻¹
- Km [3]: Not Active
- kcat [3]: Not Active
